# Sampled rows, rich in hits. Any-hit rate of the full collection: about 3.7%.
# FGF22 binding – binders of recombinant human FGF22 by thermal shift; Q9HCT0; activity (Tm shift, normalised), % at 9.99 µM; actives 1.5% (n = 340,000); SYPRO orange fluorescence; percent of sucrose octasulfate shift, DMSO zero;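 active means mean Tm shift, scaled 0 neutral to 100 positive control, at about 1.3% or above, every replicate too, limit read from the data; inconclusive means no clear call, values can overlap the other calls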
# Target sequence (Q9HCT0 whole entry, looked up): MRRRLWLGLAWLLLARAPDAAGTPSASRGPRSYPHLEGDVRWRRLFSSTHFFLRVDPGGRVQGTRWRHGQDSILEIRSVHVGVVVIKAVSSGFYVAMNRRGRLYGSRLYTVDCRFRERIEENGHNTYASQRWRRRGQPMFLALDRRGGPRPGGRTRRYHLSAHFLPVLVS
# CFTR F508del cor – CFTR F508del correction in bronchial cells | CFBE cells, YFP halide quenching; stimulated with forskolin plus potentiator P3; % fluorescence drop versus neutral controls | activity (quench increase), % at 7.58 µM | actives 0.36% (n = 350,000);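 active means mean added fluorescence quench of at least 8% versus neutral control, with both replicates also reaching 8%; inconclusive means only one of the mean or replicate conditions met; inactive means mean below 8% and not both replicates reaching 8%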;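 further: cells transiently co-express mutant CFTR-F508del with the halide-sensitive YFP; corrector assay measuring rescue of mutant channel to the surface after 24 h compound exposure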
# ERAP1 inh – inhibitors of human ERAP1 aminopeptidase | Q9NZ08 | recombinant ERAP1, Leu-AMC fluorescence, 60 min | inhibition, % at 10.7 µM | actives 0.15% (n = 340,000);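 active means mean replicate inhibition of at least 30%, or all replicates individually reaching that 30% level; inactive means mean below 30% and not every replicate reaching it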;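 further: 0% = neutral control wells and 100% = L-leucinethiol positive control wells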
# E-sel inducer – E-selectin induction on HUVECs | P16581 | HUVEC E-selectin immunofluorescence imaging; normalized: neutral wells 0, TNF-alpha wells 100 | activation, % at 7.58 µM | actives 0.37% (n = 260,000) | AID 686992;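 active means mean E-selectin-positive cell signal at least 10% of the positive control, reached in at least 60% of replicates, without over 20% cell loss; inconclusive means no rule given, readout overlaps actives, possibly toxicity-flagged; inactive means the rest, including those meeting only one limit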
#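 System: HUVEC, human umbilical vein endothelial cells; quantity: 3,000 cells/well; buffer or medium: EGM-2 medium, gelatin-coated wells; dosing: single-point compound dose; detection: immunofluorescence imaging; evaluation: % PE-positive cells; benchmarks: TNF-alpha, DMSO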
# DENV2 CPE – inhibitors of DENV2 cytopathic effect | DENV2-infected cells, cytopathic effect rescue, plate reader | CPE inhibition, % at 9.99 µM | actives 1.7% (n = 350,000); in the data active means CPE inhibition above about 20%, passing the limit was not always enough; inconclusive means no clear call, values can overlap the other calls; tested in BHK-21 cells;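 further: 0% = median of neutral control wells and 100% = median of positive control wells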
# * = called active by the depositor; ? = inconclusive; . = no result given; ! = a repeat was not active.
SMILES,FGF22 binding,CFTR F508del cor,ERAP1 inh,E-sel inducer,DENV2 CPE
C/C=C(\C)C(=O)Nc1cccc(C2=NOC3(C2)C[C@@H](C(N)=O)N(C(=O)c2ccccc2C(=O)c2ccccc2)C3)c1 (stereo partly drawn),0,-4,1,0,23*
Cc1ccc(C(=O)Nc2ccc(S(=O)(=O)N3CCCC3)cc2)cc1,0,-1,2,0,-9
CN(C)CCCNC(=O)[C@H]1[C@H](CO)[C@H]2Cn3c(ccc(C4=CCCCC4)c3=O)[C@@H]1N2Cc1cocn1,0,-1,2,0,4
C[C@@H]1CCCCO[C@@H](CN(C)Cc2ccc(Cl)c(Cl)c2)[C@@H](C)CN([C@@H](C)CO)C(=O)c2cc(NS(=O)(=O)c3ccc(Cl)cc3)ccc2O1,0,0,0,.,-4
CC=Cc1ccc2n(c1=O)C[C@@H]1[C@@H](CO)[C@H](C(=O)NCC3CC3)N(Cc3ccncc3)[C@H]21 (mixture of isomers),0,-1,3,0,-7
O=C(Cc1cn(Cc2ccccc2)c2ccccc12)Nc1ccc(Oc2cccnc2)cc1,0,0,1,0,49*
COc1ccc(S(=O)(=O)N(C)C[C@H]2Oc3ccc(NC(=O)c4ccncc4)cc3CC(=O)N([C@@H](C)CO)C[C@@H]2C)cc1,0,-1,0,-4,-1
COc1cc(CN2CC3(CN(C(=O)Nc4cccc(F)c4)C3)c3c(n(C)c4cc(OC)ccc34)[C@@H]2CO)cc(OC)c1,0,0,-1,0,-13
C/C(N)=C(/C#N)C(=O)CSc1ccccc1F,0,1,-4,.,6
CC1CCCC(NC(=O)COC(=O)c2ccccc2[N+](=O)[O-])C1C (stereo not drawn),44*,1,9,0,13
COc1ccc2c3c([nH]c2c1)[C@@H](CO)N(Cc1cccc(F)c1)CC31CN(C(C)=O)C1,0,0,-6,0,6
CCCCC(=O)Nc1nnc(SCC(=O)Nc2ccc(OC)cc2)s1,0,2,2,0,4
Cc1cc(C)nc(N2CCCC(C(=O)NCc3cccs3)C2)n1 (stereo not drawn),0,-3,1,.,5
O=C(N[C@H]1CC[C@@H](CCn2cc(Cc3ccccc3)nn2)O[C@@H]1CO)c1ccccn1,0,-1,1,0,13
C[C@H](NC(=O)[C@@H]1N[C@@H]2c3ccc(-c4ccc(C(=O)N(C)C)cc4)c(=O)n3C[C@@H]2[C@H]1CO)c1ccccc1,0,-4,3,0,16
COc1ccc(Oc2nc(-c3ccccc3)ncc2C(=O)O)cc1,43*,1,-2,.,10
Cc1c(C(=O)OCC(=O)N2CC(C)CC(C)C2)oc2ccccc12 (stereo not drawn),46*,-3,0,0,-4
Cc1ncc([N+](=O)[O-])n1CCOC(=O)Nc1ccc([N+](=O)[O-])cc1,43*,1,0,.,9
Cc1ccc(SCC(=O)N2N=CCC2c2ccccc2)cc1 (stereo not drawn),44*,0,-3,-1,4
Cc1ccccc1S(=O)(=O)NCC[C@@H]1CC[C@@H](NC(=O)C2CCCCC2)[C@@H](CO)O1,0,4,0,0,27*
COc1ccc(/C=C2/SC(=S)N(Cc3ccccc3)C2=O)cc1O,0,0,5,0,1
COc1ccc(S(=O)(=O)N[C@H]2CC[C@@H](CC(=O)NCc3ccccc3F)O[C@H]2CO)cc1,0,1,-2,0,59*
CCOc1ccc(C(=O)CCC(=O)NN2C(=O)NC3(CCCCC3)C2=O)cc1,0,-7,-2,0,2
CCNC(=O)C[C@@H]1CC[C@@H]2[C@@H](COc3ccc(NC(=O)c4ccccc4Cl)cc3C(=O)N2C)O1,0,0,.,.,-5
Cc1c(C(=O)N2CCN(S(=O)(=O)c3cc(F)ccc3F)CC2)oc2ccccc12,0,-1,1,343*,-8
SMILES,FGF22 binding,CFTR F508del cor,ERAP1 inh,E-sel inducer,DENV2 CPE
Cc1noc(C)c1S(=O)(=O)Nc1ccc2c(c1)CC(=O)N([C@@H](C)CO)C[C@H](C)[C@@H](CN(C)Cc1ccc(C(=O)O)cc1)O2,0,4,0,-1,0
CC(C)NC(=O)Nc1cccc2c1O[C@H](CN(C)Cc1ccncc1)[C@@H](C)CN([C@H](C)CO)C2=O,0,1,-1,81*,-6
COCCNC(=O)[C@@H]1[C@@H](CO)[C@@H]2Cn3c(ccc(-c4ccccc4)c3=O)[C@H]1N2C,0,1,-1,1,-3
CC1CCCC(C)N1C(=O)CSc1nnc(COc2cccc3cccnc23)o1 (stereo not drawn),43*,2,-4,0,.
CC(=O)C1=C(O)C(=O)N(Cc2cccnc2)C1c1ccc(C(C)C)cc1 (stereo not drawn),43*,7,0,1,?
Nc1cccc(S(=O)(=O)c2ccc(N)c(N)c2)c1,43*,.,5,.,1
C[C@H](CO)N1C[C@H](C)[C@@H](CN(C)Cc2ccc(Oc3ccccc3)cc2)Oc2c(NS(=O)(=O)c3ccc(F)cc3)cccc2C1=O,-1,0,-2,.,39*
S=c1cnc2ccccc2[nH]1,43*,5,-3,.,?
CCCCCn1c(=O)c(C(=O)c2ccccc2)nc2ccccc21,.,.,3,.,.
Cc1cc(-c2ccccc2)[nH]c(=O)c1C#N,43*,2,2,.,-4
O=C(Nc1ccccc1F)N1CC(=O)N2[C@H](CO)[C@H](c3ccc(C#Cc4ccc(F)cc4)cc3)[C@@H]2C1,.,1,0,0,27*
c1ccc(Cn2c[n+](Cc3ccccc3)cn2)cc1,0,-1,.,43*,4
COc1ccc(-c2ccc3c(c2)[C@@H]2[C@@H](CCN2C(=O)c2ccc4c(c2)OCO4)[C@@H](CO)N3)cc1,0,4,.,2,74*
O=S(=O)(NCc1c(Cl)cccc1Oc1ccccc1)c1ccccc1,0,-2,0,0,32*

# Screening data as filed in PubChem BioAssay.
